Data: ChEMBL document CHEMBL5338787, “Discovery of Novel Bruton's Tyrosine Kinase PROTACs with Enhanced Selectivity and Cellular Efficacy” (J Med Chem, 2023)
Active and inactive are the calls of the source. No cut-off for these calls is given here.

Tests used:
[1] = target: T1, Tyrosine-protein kinase BTK (Homo sapiens, UniProt Q06187); test: Inhibition of BTK in HEK293 cells using NanoGlo substrate incubated for 2 hrs by NanoBRET assay; type: cell-based
[2] = target: T2, Protein cereblon/Tyrosine-protein kinase BTK (Homo sapiens, UniProt Q06187+Q96SW2); test: PROTAC activity at BTK/CRBN protein protein interaction in human Ramos cell assessed as degradation of BTK incubated for 17 hrs measured by Western blot analysis relative to control; type: cell-based
How it was run: (§1)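 Ramos or JeKo-1 cells (2 × 10^6 per well) were exposed for 17 h to 3000–0.15 nM PROTAC in 3-fold steps. Cells were lysed and analysed by western blot, with BTK normalised to β-actin. DC50 and Dmax come from the dose-response; DC50 is the mean ± SD of two independent experiments.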
Target sequence in this assay (Q06187 2-659 limits assumed): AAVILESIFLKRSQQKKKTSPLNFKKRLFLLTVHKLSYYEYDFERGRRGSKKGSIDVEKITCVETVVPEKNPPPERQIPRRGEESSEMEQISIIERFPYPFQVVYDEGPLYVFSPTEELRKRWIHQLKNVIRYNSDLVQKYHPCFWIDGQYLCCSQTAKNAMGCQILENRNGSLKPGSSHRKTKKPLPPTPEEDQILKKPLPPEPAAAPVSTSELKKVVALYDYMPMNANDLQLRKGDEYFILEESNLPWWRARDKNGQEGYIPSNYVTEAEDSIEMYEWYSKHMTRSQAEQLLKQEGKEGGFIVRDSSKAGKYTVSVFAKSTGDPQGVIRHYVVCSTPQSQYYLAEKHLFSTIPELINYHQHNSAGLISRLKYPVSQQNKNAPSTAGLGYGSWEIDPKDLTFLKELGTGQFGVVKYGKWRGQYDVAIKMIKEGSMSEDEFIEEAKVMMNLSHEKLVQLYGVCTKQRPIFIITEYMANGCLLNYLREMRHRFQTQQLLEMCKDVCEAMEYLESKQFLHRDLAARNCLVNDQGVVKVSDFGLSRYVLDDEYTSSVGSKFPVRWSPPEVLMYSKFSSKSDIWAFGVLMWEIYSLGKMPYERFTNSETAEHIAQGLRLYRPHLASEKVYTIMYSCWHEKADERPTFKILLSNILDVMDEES
Target sequence in this assay (Q96SW2 whole entry partner): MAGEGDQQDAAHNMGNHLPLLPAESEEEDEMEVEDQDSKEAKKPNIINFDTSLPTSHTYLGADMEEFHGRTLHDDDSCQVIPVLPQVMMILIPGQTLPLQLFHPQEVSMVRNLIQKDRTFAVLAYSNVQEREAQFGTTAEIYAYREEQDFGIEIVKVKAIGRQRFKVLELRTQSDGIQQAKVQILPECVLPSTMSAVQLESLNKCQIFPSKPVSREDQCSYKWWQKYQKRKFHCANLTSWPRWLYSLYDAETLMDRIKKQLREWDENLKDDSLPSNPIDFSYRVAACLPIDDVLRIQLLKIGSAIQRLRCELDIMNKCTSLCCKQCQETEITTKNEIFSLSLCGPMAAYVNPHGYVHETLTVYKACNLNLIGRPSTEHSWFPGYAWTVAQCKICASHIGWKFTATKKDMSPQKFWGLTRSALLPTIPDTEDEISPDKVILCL

[3] = target: T2, Protein cereblon/Tyrosine-protein kinase BTK; test: PROTAC activity at Halo-tagged CRBN/NanoLuc fusion tagged BTK transfected in HEK293 cells assessed as degradation of BTK by measuring ternary complex formation using NanoGlo substrate preincubated with proteasome inhibitor MG-132 for 30 mins followed by compound and substrate addition incubated for 2.5 hrs measured by NANOBRET assay relative to 4-((2-((S)-4-(6-((2'-(7,7-Dimethyl-1-oxo-1,3,4,6,7,8-hexahydro-2H-cyclopenta[4,5]pyrrolo[1,2-a]pyrazin-2-yl)-3'-(hydroxymethyl)-1-methyl-6-oxo-1,6-dihydro-[3,4'-bipyridin]-5-yl)amino)pyridin-3-yl)-3-methylpiperazin-1-yl)-2-oxoethyl)amino)-2-(2,6-dioxopiperidin-3-yl)isoindoline-1,3-dione; type: cell-based; parameters: scale not given: the % may be the effect or the level left
Target sequence in this assay (Q06187 2-659 limits assumed): as the sequence (Q06187 2-659 limits assumed) above
Target sequence in this assay (Q96SW2 whole entry partner): as the sequence (Q96SW2 whole entry partner) above

[4] = target: T2, Protein cereblon/Tyrosine-protein kinase BTK; test: PROTAC activity at BTK/CRBN protein protein interaction in human JeKo-1 cell assessed as degradation of BTK incubated for 17 hrs measured by Western blot analysis relative to control; type: cell-based; how it was run: as §1
Target sequence in this assay (Q06187 2-659 limits assumed): as the sequence (Q06187 2-659 limits assumed) above
Target sequence in this assay (Q96SW2 whole entry partner): as the sequence (Q96SW2 whole entry partner) above

[5] = target: T2, Protein cereblon/Tyrosine-protein kinase BTK; test: PROTAC activity at BTK/CRBN protein protein interaction in human JeKo-1 cell assessed as degradation of BTK incubated for 17 hrs measured by Western blot analysis; type: cell-based; how it was run: as §1
Target sequence in this assay (Q06187 whole entry): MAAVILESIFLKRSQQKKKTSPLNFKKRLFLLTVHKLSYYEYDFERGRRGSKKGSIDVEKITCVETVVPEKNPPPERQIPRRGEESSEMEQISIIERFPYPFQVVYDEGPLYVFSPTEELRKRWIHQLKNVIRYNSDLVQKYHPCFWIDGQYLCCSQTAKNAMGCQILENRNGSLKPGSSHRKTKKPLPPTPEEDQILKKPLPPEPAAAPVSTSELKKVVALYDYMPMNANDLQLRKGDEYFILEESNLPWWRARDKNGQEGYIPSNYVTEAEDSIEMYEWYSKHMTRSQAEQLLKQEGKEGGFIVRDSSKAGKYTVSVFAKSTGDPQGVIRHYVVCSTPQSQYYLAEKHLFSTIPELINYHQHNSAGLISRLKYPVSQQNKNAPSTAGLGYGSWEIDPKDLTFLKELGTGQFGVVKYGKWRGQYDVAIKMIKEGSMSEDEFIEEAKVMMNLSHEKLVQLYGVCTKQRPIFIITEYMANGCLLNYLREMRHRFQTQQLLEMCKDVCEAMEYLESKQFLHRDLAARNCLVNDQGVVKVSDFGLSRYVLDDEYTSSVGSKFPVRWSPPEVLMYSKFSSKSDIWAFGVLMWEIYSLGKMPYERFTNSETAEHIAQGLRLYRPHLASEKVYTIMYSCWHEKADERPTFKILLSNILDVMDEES
Target sequence in this assay (Q96SW2 whole entry): as the sequence (Q96SW2 whole entry partner) above

[6] = target: T1, Tyrosine-protein kinase BTK; test: Binding affinity to full length BTK (unknown origin) assessed as dissociation constant measured at 37 degree C by TR-FRET assay
[7] = target: T1, Tyrosine-protein kinase BTK; test: Potency index, ratio of test compound Kd to GDC-0853 Kd for full length BTK (unknown origin)
Protein cereblon = Protein cereblon (Homo sapiens, UniProt Q96SW2); test: Inhibition of CRBN in HEK293 cells using NanoGlo substrate incubated for 2 hrs by NanoBRET assay; type: cell-based
[8] = target: T2, Protein cereblon/Tyrosine-protein kinase BTK; test: PROTAC activity at BTK/CRBN protein protein interaction in human Ramos cell assessed as degradation of BTK incubated for 17 hrs measured by Western blot analysis; type: cell-based; how it was run: as §1
Target sequence in this assay (Q06187 whole entry): as the sequence (Q06187 whole entry) above
Target sequence in this assay (Q96SW2 whole entry): as the sequence (Q96SW2 whole entry partner) above

TMD8 = test: Cytotoxicity against human TMD8 cells incubated for 48 hrs by celltitre glo 2.0 assay; type: functional, cell-based; details: TMD8, 48 h
[9] = Cytotoxicity against human MINO cells incubated for 48 hrs by celltitre glo 2.0 assay; type: functional, cell-based
[10] = target: Tyrosine-protein kinase CSK (Homo sapiens) (UniProt P41240); test: Degradation of CSK in human TMD8 cells by measuring protein level at 111 nM for 6 hrs using label free proteomic analysis; type: cell-based
How it was run: (§2)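 TMD8 cells (2 × 10^6) given 111 nM or DMSO for 6 h in duplicate. Lysed in 5% SDS/50 mM TEAB pH 8.5. 200 μg protein reduced (10 mM DTT, 55 °C, 30 min), alkylated (50 mM iodoacetamide), S-Trap processed, then LC-MS/MS. Label-free matched-peptide quantitation against DMSO, human UniProt; Benjamini–Hochberg-corrected p-values.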

[11] = target: DNA-binding protein Ikaros (Homo sapiens) (UniProt Q13422); test: Degradation of IKZF1 in human TMD8 cells by measuring protein level at 111 nM for 6 hrs using label free proteomic analysis; type: cell-based; how it was run: as §2
[12] = target: Eukaryotic peptide chain release factor GTP-binding subunit ERF3A (Homo sapiens) (UniProt P15170); test: Degradation of […] in human TMD8 cells by measuring protein level at 111 nM for 6 hrs using label free proteomic analysis; type: cell-based; how it was run: as §2
[13] = target: Zinc finger protein Aiolos (Homo sapiens) (UniProt Q9UKT9); test: Degradation of IKZF3 in human TMD8 cells by measuring protein level at 111 nM for 6 hrs using label free proteomic analysis; type: cell-based; how it was run: as §2
[14] = target: Tyrosine-protein kinase FRK (Homo sapiens) (UniProt P42685); test: Degradation of FRK in human TMD8 cells by measuring protein level at 111 nM for 6 hrs using label free proteomic analysis; type: cell-based; how it was run: as §2
[15] = target: T3, Zinc finger protein 280D (Homo sapiens) (UniProt Q6N043); test: Degradation of […] in human TMD8 cells by measuring protein level at 111 nM for 6 hrs using label free proteomic analysis; type: cell-based; how it was run: as §2
T3 sequence (whole entry): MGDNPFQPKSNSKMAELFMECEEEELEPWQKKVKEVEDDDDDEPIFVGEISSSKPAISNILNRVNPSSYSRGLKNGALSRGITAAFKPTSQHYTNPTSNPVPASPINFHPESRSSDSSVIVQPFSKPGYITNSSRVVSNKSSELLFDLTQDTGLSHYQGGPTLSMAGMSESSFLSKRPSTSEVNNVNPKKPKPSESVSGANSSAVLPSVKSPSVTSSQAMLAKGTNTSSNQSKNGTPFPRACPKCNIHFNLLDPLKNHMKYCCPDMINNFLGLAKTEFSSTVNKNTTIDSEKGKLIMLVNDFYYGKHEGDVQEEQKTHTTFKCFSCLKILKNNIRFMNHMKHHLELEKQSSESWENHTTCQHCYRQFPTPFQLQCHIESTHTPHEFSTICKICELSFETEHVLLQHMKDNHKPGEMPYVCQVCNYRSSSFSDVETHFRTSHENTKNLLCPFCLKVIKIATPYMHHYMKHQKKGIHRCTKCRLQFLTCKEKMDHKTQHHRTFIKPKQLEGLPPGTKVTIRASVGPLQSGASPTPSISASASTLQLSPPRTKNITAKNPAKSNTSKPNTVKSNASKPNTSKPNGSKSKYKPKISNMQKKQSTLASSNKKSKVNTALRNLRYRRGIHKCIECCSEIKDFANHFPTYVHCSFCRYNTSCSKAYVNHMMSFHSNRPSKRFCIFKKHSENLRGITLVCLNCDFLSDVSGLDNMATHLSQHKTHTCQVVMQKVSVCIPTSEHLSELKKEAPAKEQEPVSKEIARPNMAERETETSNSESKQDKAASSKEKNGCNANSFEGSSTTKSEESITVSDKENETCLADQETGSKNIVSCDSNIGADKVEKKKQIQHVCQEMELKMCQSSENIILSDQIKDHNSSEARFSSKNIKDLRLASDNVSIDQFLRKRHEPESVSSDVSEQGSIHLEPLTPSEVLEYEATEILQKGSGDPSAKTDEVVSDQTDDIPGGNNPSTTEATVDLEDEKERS

MINO = test: Induction of apoptosis in human MINO cells measured after 48 hrs by Annexin-V/propidium iodide staining based flow cytometric analysis; type: functional, cell-based; details: dose 0.15-3000 nM
How it was run: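 Cells plated at 2 × 10^6 per well and treated 48 h at 3,000–0.15 nM (3-fold dilutions) or 1% DMSO. Harvested, washed in cold PBS, stained with Annexin V Alexa Fluor 488/propidium iodide, analysed by flow cytometry for % live, apoptotic and necrotic cells. Mean of two independent experiments.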

T1 sequence (Q06187 whole entry): as the sequence (Q06187 whole entry) above
Protein cereblon, sequence (Q96SW2 whole entry): as the sequence (Q96SW2 whole entry partner) above
DNA-binding protein Ikaros (Homo sapiens), sequence (Q13422 whole entry): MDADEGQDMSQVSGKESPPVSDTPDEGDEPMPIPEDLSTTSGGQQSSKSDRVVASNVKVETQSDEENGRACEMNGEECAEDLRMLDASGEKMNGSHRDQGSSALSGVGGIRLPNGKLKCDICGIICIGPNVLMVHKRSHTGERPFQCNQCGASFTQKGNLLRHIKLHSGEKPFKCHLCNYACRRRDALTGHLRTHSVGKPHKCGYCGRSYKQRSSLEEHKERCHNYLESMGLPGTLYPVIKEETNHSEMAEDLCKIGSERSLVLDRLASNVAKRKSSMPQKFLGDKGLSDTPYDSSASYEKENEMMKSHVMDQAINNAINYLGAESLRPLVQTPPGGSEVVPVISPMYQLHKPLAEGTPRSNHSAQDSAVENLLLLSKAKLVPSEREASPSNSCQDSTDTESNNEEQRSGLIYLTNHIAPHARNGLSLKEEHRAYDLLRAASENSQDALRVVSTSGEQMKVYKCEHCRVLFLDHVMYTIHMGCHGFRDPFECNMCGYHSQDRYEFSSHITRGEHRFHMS
Zinc finger protein Aiolos (Homo sapiens), sequence (Q9UKT9 whole entry): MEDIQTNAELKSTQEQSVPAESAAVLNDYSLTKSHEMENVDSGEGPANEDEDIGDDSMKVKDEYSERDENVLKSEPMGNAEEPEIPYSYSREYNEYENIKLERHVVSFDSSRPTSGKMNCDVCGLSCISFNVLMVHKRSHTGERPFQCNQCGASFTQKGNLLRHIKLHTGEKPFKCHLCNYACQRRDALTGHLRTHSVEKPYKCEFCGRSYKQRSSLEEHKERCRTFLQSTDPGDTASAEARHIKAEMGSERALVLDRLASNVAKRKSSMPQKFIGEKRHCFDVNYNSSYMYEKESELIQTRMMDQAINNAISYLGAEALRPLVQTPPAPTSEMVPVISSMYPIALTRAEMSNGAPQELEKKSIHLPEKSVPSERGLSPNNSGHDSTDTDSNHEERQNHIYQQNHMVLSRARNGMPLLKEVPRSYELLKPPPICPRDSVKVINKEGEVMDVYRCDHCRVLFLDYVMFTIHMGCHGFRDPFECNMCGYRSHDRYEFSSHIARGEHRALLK
Tyrosine-protein kinase FRK (Homo sapiens), sequence (P42685 whole entry): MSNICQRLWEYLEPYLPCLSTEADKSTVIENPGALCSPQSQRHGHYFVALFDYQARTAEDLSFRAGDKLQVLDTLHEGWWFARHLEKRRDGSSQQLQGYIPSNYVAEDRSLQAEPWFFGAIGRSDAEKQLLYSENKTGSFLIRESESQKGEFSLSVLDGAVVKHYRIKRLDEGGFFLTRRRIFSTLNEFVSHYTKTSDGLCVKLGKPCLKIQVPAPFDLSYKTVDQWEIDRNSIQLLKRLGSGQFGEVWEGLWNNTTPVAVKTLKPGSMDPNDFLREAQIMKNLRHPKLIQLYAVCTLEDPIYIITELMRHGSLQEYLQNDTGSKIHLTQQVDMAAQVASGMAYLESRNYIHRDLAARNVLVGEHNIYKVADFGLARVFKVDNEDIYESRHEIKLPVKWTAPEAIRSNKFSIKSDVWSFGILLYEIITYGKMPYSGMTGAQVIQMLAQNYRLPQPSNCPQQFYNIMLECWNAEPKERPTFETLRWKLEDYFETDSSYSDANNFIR
Eukaryotic peptide chain release factor GTP-binding subunit ERF3A (Homo sapiens), sequence (P15170 whole entry): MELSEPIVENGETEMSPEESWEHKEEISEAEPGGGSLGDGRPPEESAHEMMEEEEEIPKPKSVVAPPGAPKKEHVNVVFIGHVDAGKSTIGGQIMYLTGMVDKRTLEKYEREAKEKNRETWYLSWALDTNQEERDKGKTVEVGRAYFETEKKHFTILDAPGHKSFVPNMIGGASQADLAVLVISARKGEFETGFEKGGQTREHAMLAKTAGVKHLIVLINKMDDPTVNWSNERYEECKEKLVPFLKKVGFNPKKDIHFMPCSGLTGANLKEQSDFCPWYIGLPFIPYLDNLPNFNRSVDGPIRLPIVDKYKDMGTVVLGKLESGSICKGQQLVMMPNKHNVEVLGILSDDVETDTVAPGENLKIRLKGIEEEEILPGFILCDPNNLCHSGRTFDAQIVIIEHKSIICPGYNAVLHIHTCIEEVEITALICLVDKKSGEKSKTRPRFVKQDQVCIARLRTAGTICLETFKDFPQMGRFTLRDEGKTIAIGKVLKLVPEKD
Tyrosine-protein kinase CSK (Homo sapiens), sequence (P41240 2-450 limits assumed): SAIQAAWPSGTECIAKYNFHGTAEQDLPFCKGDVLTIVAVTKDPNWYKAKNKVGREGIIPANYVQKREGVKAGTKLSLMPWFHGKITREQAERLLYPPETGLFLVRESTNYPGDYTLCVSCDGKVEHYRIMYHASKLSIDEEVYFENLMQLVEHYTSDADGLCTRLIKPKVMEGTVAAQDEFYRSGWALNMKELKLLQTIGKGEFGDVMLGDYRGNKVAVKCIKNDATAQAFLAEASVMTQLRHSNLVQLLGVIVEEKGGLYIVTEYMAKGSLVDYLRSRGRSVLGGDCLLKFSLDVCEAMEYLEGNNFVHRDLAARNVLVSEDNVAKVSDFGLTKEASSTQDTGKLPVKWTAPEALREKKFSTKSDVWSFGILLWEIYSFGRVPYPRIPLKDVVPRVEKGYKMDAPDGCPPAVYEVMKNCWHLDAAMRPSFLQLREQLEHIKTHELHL

| SMILES | Emax [2] [%] | Emax [4] [%] | DC50 [5] [nM] | DC50 [8] [nM] | other results |
| --- | --- | --- | --- | --- | --- |
| C[C@H]1CN(C(=O)CCCCCCCCCCCNc2cccc3c2C(=O)N(C2CCC(=O)NC2=O)C3=O)CCN1c1ccc(Nc2cc(-c3ccnc(N4CCn5c(cc6c5CC(C)(C)C6)C4=O)c3CO)cn(C)c2=O)nc1 (some centres undefined) | 89 | 89.8 | 348 | 113 | IC50 [1]: 3200 nM; Activity [3]: 75%; Kd [6]: 107 nM; Ratio [7]: 300; IC50 (Protein cereblon): 5000 nM |
| C[C@H]1CN(C(=O)CCCCCCNc2cccc3c2C(=O)N(C2CCC(=O)NC2=O)C3=O)CCN1c1ccc(Nc2cc(-c3ccnc(N4CCn5c(cc6c5CC(C)(C)C6)C4=O)c3CO)cn(C)c2=O)nc1 (some centres undefined) | 95 | 97 | 3.3 | 3.2 | – |
| C[C@H]1CN(CCCCCCOCCOCC(=O)Nc2cccc3c2C(=O)N(C2CCC(=O)NC2=O)C3=O)CCN1c1ccc(Nc2cc(-c3ccnc(N4CCn5c(cc6c5CC(C)(C)C6)C4=O)c3CO)cn(C)c2=O)nc1 (some centres undefined) | 95.6 | 96.9 | 9.7 | 7 | – |
| C[C@H]1CN(C(=O)CNc2ccc3c(c2)C(=O)N(C2CCC(=O)NC2=O)C3=O)CCN1c1ccc(Nc2cc(-c3ccnc(N4CCn5c(cc6c5CC(C)(C)C6)C4=O)c3CO)cn(C)c2=O)nc1 (some centres undefined) | 97.3 | 97.6 | 0.8 | 0.9 | – |
| C[C@H]1CN(C(=O)CNc2cccc3c2CN(C2CCC(=O)NC2=O)C3=O)CCN1c1ccc(Nc2cc(-c3ccnc(N4CCn5c(cc6c5CC(C)(C)C6)C4=O)c3CO)cn(C)c2=O)nc1 (some centres undefined) | 89.8 | 89.2 | 4.6 | 3.6 | – |
| Cn1cc(-c2ccnc(N3CCn4c(cc5c4CC(C)(C)C5)C3=O)c2CO)cc(Nc2ccc(N3CCN(CCCCCCOCCOCC(=O)Nc4cccc5c4C(=O)N(C4CCC(=O)NC4=O)C5=O)CC3)cn2)c1=O (centres undefined) | 97.2 | 97.7 | 6.8 | 5.3 | – |
| Cn1cc(-c2ccnc(N3CCn4c(cc5c4CC(C)(C)C5)C3=O)c2CO)cc(Nc2ccc(N3CCN(C(=O)CCCCCCNc4cccc5c4C(=O)N(C4CCC(=O)NC4=O)C5=O)CC3)cn2)c1=O (centres undefined) | 96.9 | 98 | 3.5 | 2 | – |
| Cn1cc(-c2ccnc(N3CCn4c(cc5c4CC(C)(C)C5)C3=O)c2CO)cc(Nc2ccc(N3CCN(C(=O)CCCCCCOCCOCC(=O)Nc4cccc5c4C(=O)N(C4CCC(=O)NC4=O)C5=O)CC3)cn2)c1=O (centres undefined) | 98.3 | 98.8 | 7.2 | 4 | – |
| C[C@H]1CN(C(=O)CCOCCOCCNc2cccc3c2C(=O)N(C2CCC(=O)NC2=O)C3=O)CCN1c1ccc(Nc2cc(-c3ccnc(N4CCn5c(cc6c5CC(C)(C)C6)C4=O)c3CO)cn(C)c2=O)nc1 (some centres undefined) | 96.1 | 95.1 | 4.1 | 1.3 | – |
| C[C@H]1CN(C(=O)CCCCCCOCCOCC(=O)Nc2cccc3c2C(=O)N(C2CCC(=O)NC2=O)C3=O)CCN1c1ccc(Nc2cc(-c3ccnc(N4CCn5c(cc6c5CC(C)(C)C6)C4=O)c3CO)cn(C)c2=O)nc1 (some centres undefined) | 97.1 | 97.7 | – | 6.6 | – |
| Nc1ncnc2c1c(-c1ccc(Oc3ccccc3)cc1)nn2C1CCN(CCOCCOCC(=O)Nc2ccc3c(c2)C(=O)N(C2CCC(=O)NC2=O)C3=O)CC1 (centres undefined) | – | – | – | – | IC50 (TMD8): 12 nM; IC50 [9]: 100 nM |
| C[C@H]1CN(C(=O)c2cccc3c2C(=O)N(C2CCC(=O)NC2=O)C3=O)CCN1c1ccc(Nc2cc(-c3ccnc(N4CCn5c(cc6c5CC(C)(C)C6)C4=O)c3CO)cn(C)c2=O)nc1 (some centres undefined) | 30.1 | 30 | > 3000 | > 3000 | IC50 [1]: 320 nM; Activity [3]: 0%; Kd [6]: 0.86 nM; Ratio [7]: 3; IC50 (Protein cereblon): 7000 nM |
| Cc1c(NC(=O)c2ccc(C(C)(C)C)cc2)cccc1-c1cn(C)c(=O)c(Nc2ccc(C(=O)N3CCN(CCCCCCNC(=O)CNc4cccc5c4C(=O)N(C4CCC(=O)NC4=O)C5=O)CC3)cc2)n1 (centres undefined) | – | – | – | – | IC50 (TMD8): 5.1 nM; IC50 [9]: 10.9 nM |
| C[C@H]1CN(C(=O)CCCNc2cccc3c2C(=O)N(C2CCC(=O)NC2=O)C3=O)CCN1c1ccc(Nc2cc(-c3ccnc(N4CCn5c(cc6c5CC(C)(C)C6)C4=O)c3CO)cn(C)c2=O)nc1 (some centres undefined) | 95.7 | 97.4 | 1 | 0.9 | – |
| Nc1ncnc2c1c(-c1ccc(Oc3ccccc3)cc1)nn2[C@@H]1CCCN(C(=O)c2cn(CCOCCOCCOCCNc3cccc4c3C(=O)N(C3CCC(=O)NC3=O)C4=O)nn2)C1 (some centres undefined) | – | – | – | – | Activity [10]: Active; Activity [11]: Active; Activity [12]: inactive; IC50 (TMD8): 15 nM; Activity [13]: Active; Activity [14]: Active; IC50 [9]: 10.4 nM; Activity [15]: Active |
| C[C@H]1CN(C(=O)CCCCCCCCCNc2cccc3c2C(=O)N(C2CCC(=O)NC2=O)C3=O)CCN1c1ccc(Nc2cc(-c3ccnc(N4CCn5c(cc6c5CC(C)(C)C6)C4=O)c3CO)cn(C)c2=O)nc1 (some centres undefined) | 94 | 97.1 | 32.1 | 31.2 | – |
| Nc1cccc2c1C(=O)N(C1CCC(=O)NC1=O)C2=O (centres undefined) | – | – | – | – | Activity (MINO): Dose-Dependent Effect |
